Source: PubChem BioAssay
MC4R ag barr: human MC4R agonism via beta-arrestin. P32245. U2OS MC4R beta-arrestin complementation, luminescence; percent of melanotan II response, DMSO zero. activation, % at 8.9 µM. 360,000 tested, 0.98% active;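 active = activation above a per-plate cutoff, the mean activation of sample wells on that plate plus 3 SD, cut at about 8% in these data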
Exocytosis inh: blocks lytic granule exocytosis. TALL-104 LAMP-1 surface exposure, flow cytometry; cells stimulated with thapsigargin and PMA. inhibition, % at 10 µM. 360,000 tested, 0.66% active. AID 651702;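 active = inhibition above about 55%, limit read from the data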
PGE2 EP2 inh: inhibitors of human EP2 prostaglandin E2 receptor | C6 glioma cells expressing human EP2, cAMP TR-FRET; cells stimulated with saturating PGE2 | inhibition, % at 25 µM | 260,000 tested, 0.52% active;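 active = percent inhibition above 40 after rounding to a whole number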;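 note: rat C6 glioma host cells with rolipram phosphodiesterase inhibitor present; the protocol text gives 20 µM as final concentration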
T cell HTS: T cell immune modulation candidate; response (vesicle binding), % at 7 µM; AID 2052; 330,000 tested, 0.068% active; 2C CD8+ T cell-vesicle binding, flow cytometry; active compounds read low;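 active = response, share of CD8 T cells binding vesicles, and their 90th percentile fluorescence all below set limits, cut at about 80% in these data, passing the limit was not always enough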;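 note: values below 100% mean blocked vesicle binding to the CD8+ T cells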
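Assay system: 2C TCR transgenic mouse naive CD8+ T cells, MACS-purified | Read-out: CD8+ gate FL2 mean fluorescence as % of same-row positive control | Signal: High-throughput flow cytometry with anti-B7-1 and anti-CD8 staining | Timing: Binding step 1.5 h, 37 °C, antibody labelling 20 min, ice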
EP2 mod: modulators of human EP2 prostaglandin E2 receptor; induction, % at 25 µM; 260,000 tested, 0.83% active; EP2-expressing cells, cAMP HTRF FRET, PGE2 co-stimulation; P43116; AID 940;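 active = compounds whose cAMP rise, as percent of the full-agonist control response, exceeds 60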;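 note: rat C6 glioma line stably carrying human EP2 under a CMV promoter; the protocol text gives 20 µM as final concentration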
MC4R antag cAMP: human MC4R antagonism in cAMP assay. MC4R-expressing cells, MTII-stimulated cAMP, LANCE TR-FRET. inhibition, % at 6.5 µM. 360,000 tested, 0.48% active;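 active = inhibition above its plate's cutoff, the mean of tested wells on that plate plus 3 SD, cut at about 29% in these data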
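Material: human MC4R-expressing U2OS cells. Probe or stimulus: Melanotan II challenge. Dosing: 6.5 µM single dose. Times: 30-min compound, 1-h challenge, 1-h detection, room temperature. Technique: TR-FRET with Eu-cAMP and labeled anti-cAMP, 671 nm. Replication: singlicate.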
MC4R barr ag: human MC4R beta-arrestin agonism confirmation. shares compounds with MC4R ag barr. U2OS MC4R beta-arrestin recruitment, luminescence; scaled DMSO 0%, Melanotan II 100%. activation, % at 8.9 µM. 2,400 tested, 31% active. AID 602192;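 active = mean activation across replicates above the hit cutoff set in the earlier primary screen, cut at about 8% in these data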
MOR-DOR barr ag: activates mu-delta opioid heterodimer, MC4R agonist counter-screen; AID 602194; shares compounds with MC4R ag barr; U2OS PathHunter beta-arrestin, beta-gal luminescence; percent of deltorphin B response, DMSO zero; 2,400 tested, 5.8% active; activation, % at 9.2 µM;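 active = mean activation across replicates exceeds the hit threshold derived in the earlier primary screen, cut at about 18% in these data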
Target sequence (P35372 whole entry, looked up): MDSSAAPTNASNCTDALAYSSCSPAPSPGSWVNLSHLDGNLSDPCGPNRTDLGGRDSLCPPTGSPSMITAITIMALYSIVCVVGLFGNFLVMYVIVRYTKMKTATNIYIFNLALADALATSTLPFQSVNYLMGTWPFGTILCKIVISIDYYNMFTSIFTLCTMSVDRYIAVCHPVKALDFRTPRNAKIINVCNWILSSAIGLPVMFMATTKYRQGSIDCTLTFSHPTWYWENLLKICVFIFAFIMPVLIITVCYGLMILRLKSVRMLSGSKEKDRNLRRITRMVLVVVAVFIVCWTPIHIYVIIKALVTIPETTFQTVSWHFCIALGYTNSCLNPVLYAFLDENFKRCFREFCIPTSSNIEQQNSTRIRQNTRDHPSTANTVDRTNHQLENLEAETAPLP
Target sequence (P41143 whole entry, looked up): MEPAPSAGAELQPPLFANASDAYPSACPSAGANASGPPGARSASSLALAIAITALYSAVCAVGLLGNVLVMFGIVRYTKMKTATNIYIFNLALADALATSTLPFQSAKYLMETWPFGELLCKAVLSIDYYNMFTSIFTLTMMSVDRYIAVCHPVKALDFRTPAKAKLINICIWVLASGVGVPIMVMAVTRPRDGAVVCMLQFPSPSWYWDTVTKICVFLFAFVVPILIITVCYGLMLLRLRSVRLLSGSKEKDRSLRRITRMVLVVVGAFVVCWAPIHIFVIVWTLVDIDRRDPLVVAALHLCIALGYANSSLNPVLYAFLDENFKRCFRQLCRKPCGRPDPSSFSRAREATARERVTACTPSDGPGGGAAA
Numbers stand for hits. Sampled rows, rich in hits. Any-hit rate of the full collection: about 2.6%.

Results for CCCCCNCC(=O)Nc1cccc(C(=O)Nc2cccc(C(F)(F)F)c2)c1 ?
MC4R ag barr: 15.2; Exocytosis inh: inactive; PGE2 EP2 inh: inactive; T cell HTS: inactive; EP2 mod: inactive; MC4R antag cAMP: inactive; MC4R barr ag: 16.2; MOR-DOR barr ag: inactive

Results for COc1ccc(NC(=O)c2cc(-c3ccccn3)nc3c(C)cc(C)cc23)c(C)c1 ?
MC4R ag barr: 11.6; Exocytosis inh: inactive; T cell HTS: inactive; MC4R antag cAMP: inactive; MC4R barr ag: inactive; MOR-DOR barr ag: inactive

Results for COc1ccc(NC(=O)COC(=O)c2cc(SC)ccc2Cl)c(OC)c1 ?
MC4R ag barr: 22; Exocytosis inh: inactive; PGE2 EP2 inh: inactive; T cell HTS: inactive; EP2 mod: inactive; MC4R antag cAMP: inactive; MC4R barr ag: 9.1; MOR-DOR barr ag: inactive

Results for N#CC1c2ccccc2C=CN1C(=O)c1ccccc1 (stereo not drawn) ?
MC4R ag barr: inactive; Exocytosis inh: inactive; PGE2 EP2 inh: inactive; T cell HTS: inactive; EP2 mod: inactive; MC4R antag cAMP: inactive

What do the screens show for `Cn1c(SCC(=O)Nc2cc(Cl)cc(Cl)c2)nnc1-c1ccc2nonc2c1`?
MC4R ag barr: 36; Exocytosis inh: inactive; PGE2 EP2 inh: inactive; T cell HTS: inactive; EP2 mod: inactive; MC4R antag cAMP: inactive; MC4R barr ag: inactive; MOR-DOR barr ag: inactive

What do the screens show for `CCN(c1ccc(OC)cc1)S(=O)(=O)c1nnc(NC(=O)C2CCCCC2)s1`?
MC4R ag barr: 11.6; Exocytosis inh: inactive; T cell HTS: inactive; MC4R antag cAMP: inactive; MC4R barr ag: inactive; MOR-DOR barr ag: inactive

How did O=C(NCCC1=CCCCC1)C1CCC(CNc2nc(=S)[nH]c3ccccc23)CC1 (stereo not drawn) do in these assays?
MC4R ag barr: inactive; Exocytosis inh: inactive; PGE2 EP2 inh: inactive; T cell HTS: inactive; EP2 mod: inactive; MC4R antag cAMP: inactive

Results for O=C(CN1CCOCC1)Nc1cccc(C(=O)Nc2cccc(C(F)(F)F)c2)c1 ?
MC4R ag barr: inactive; Exocytosis inh: inactive; PGE2 EP2 inh: inactive; T cell HTS: inactive; EP2 mod: inactive; MC4R antag cAMP: inactive

What do the screens show for `Cc1cc(NC(=O)CCC(=O)N(CC(=O)NCC2CCCO2)c2cccc(F)c2)no1` (stereo not drawn)?
MC4R ag barr: inactive; Exocytosis inh: inconclusive; T cell HTS: inactive; MC4R antag cAMP: inactive

How did COc1ccc(NC(=O)c2sc3nc(N4CCOCC4)c4c(c3c2N)CCCC4)cc1 do in these assays?
MC4R ag barr: inactive; Exocytosis inh: inactive; MC4R antag cAMP: inactive

How did COC(=O)CCC(=O)Nc1cccc2ccccc12 do in these assays?
MC4R ag barr: inactive; Exocytosis inh: inactive; PGE2 EP2 inh: inactive; T cell HTS: inactive; EP2 mod: inactive; MC4R antag cAMP: inactive

Results for O=C(Nc1cnn(C23CC4CC(CC(C4)C2)C3)c1)c1cc(-c2ccccc2)on1 ?
MC4R ag barr: 12; Exocytosis inh: inactive; PGE2 EP2 inh: inactive; T cell HTS: inactive; EP2 mod: inactive; MC4R antag cAMP: inactive; MC4R barr ag: inactive; MOR-DOR barr ag: inactive

Results for Oc1ccc(C2C(c3ccccc3)=NN=C(c3ccccc3F)N2O)c(O)c1 (stereo not drawn) ?
MC4R ag barr: inactive; Exocytosis inh: inactive; PGE2 EP2 inh: inactive; T cell HTS: inactive; EP2 mod: inactive; MC4R antag cAMP: inactive

How did CCCCc1c(-c2ccccc2OC)ncn1CCc1ccccc1OC do in these assays?
Exocytosis inh: inactive

What do the screens show for `c1ccc(Cn2nnnc2CN2CCSCC2)cc1`?
PGE2 EP2 inh: inactive; EP2 mod: inactive

Results for Cc1c(C(=O)O)sc(S(=O)(=O)N2CCN(C(=O)Cc3ccccc3)CC2)c1C(=O)O ?
MC4R ag barr: inactive; Exocytosis inh: inactive; MC4R antag cAMP: inactive

How did Clc1ccc2c(c1)c1ccccc1n2CN1CCOCC1 do in these assays?
MC4R ag barr: inactive; Exocytosis inh: inactive; PGE2 EP2 inh: inactive; T cell HTS: inactive; EP2 mod: inactive; MC4R antag cAMP: inactive

What do the screens show for `O=C(COC(=O)/C=C/c1ccc([N+](=O)[O-])cc1)NCc1ccccc1`?
MC4R ag barr: inactive; Exocytosis inh: inactive; PGE2 EP2 inh: inactive; T cell HTS: inactive; EP2 mod: inactive; MC4R antag cAMP: inactive

Results for O=C(Cc1c(F)cccc1Cl)NC1=NCCS1 ?
MC4R ag barr: inactive; Exocytosis inh: inactive; PGE2 EP2 inh: inactive; T cell HTS: inactive; EP2 mod: inactive; MC4R antag cAMP: inactive

Results for O=C(CSc1nc2ccccc2c(=O)n1CC1CCCO1)Nc1cccc(Cl)c1Cl (stereo not drawn) ?
PGE2 EP2 inh: inactive; EP2 mod: inactive

What do the screens show for `CCCCCOc1ccc(C(=O)OCC(=O)Nc2cc(C)c(C)cc2[N+](=O)[O-])cc1`?
MC4R ag barr: inactive; Exocytosis inh: inactive; PGE2 EP2 inh: inactive; T cell HTS: inactive; EP2 mod: inactive; MC4R antag cAMP: inactive

How did O=C(Nc1nc2ccccc2n1Cc1ccccc1)c1ccc(COc2ccccc2[N+](=O)[O-])o1 do in these assays?
MC4R ag barr: inactive; Exocytosis inh: inactive; PGE2 EP2 inh: inactive; T cell HTS: inactive; EP2 mod: inactive; MC4R antag cAMP: inactive

Results for CCC(=O)N1CCc2cc(S(=O)(=O)CCC(=O)NCCc3ccc(OC)c(OC)c3)ccc21 ?
MC4R ag barr: inactive; Exocytosis inh: inactive; PGE2 EP2 inh: inactive; T cell HTS: inactive; EP2 mod: inactive; MC4R antag cAMP: inactive

Results for C=CC[C@H](CC(=O)N[C@H](CO)Cc1ccccc1)C(=O)N[C@H](COC(=O)[C@H](CC=C)CC(=O)OC(C)(C)C)Cc1c[nH]c2ccccc12 ?
MC4R ag barr: 22; Exocytosis inh: inactive; T cell HTS: inactive; MC4R antag cAMP: inactive; MC4R barr ag: inactive; MOR-DOR barr ag: inactive

How did COC(=O)CSc1nc2cc(OC)ccc2n1C do in these assays?
MC4R ag barr: inactive; Exocytosis inh: inactive; PGE2 EP2 inh: inactive; T cell HTS: inactive; EP2 mod: inactive; MC4R antag cAMP: inactive

Results for CCn1c(SCC(=O)N2CCCCC2)nc2c(c1=O)SCC2 ?
MC4R ag barr: inactive; Exocytosis inh: inactive; T cell HTS: inactive; MC4R antag cAMP: inactive

What do the screens show for `Cc1cc(C(=O)Nc2ccccc2C)n(-c2ccccc2)n1`?
MC4R ag barr: inactive; Exocytosis inh: inactive; T cell HTS: inactive; MC4R antag cAMP: inactive

How did O=C(NC(=S)Nc1nc(-c2ccccc2)cs1)c1cncc(Br)c1 do in these assays?
MC4R ag barr: 22; Exocytosis inh: inactive; T cell HTS: inactive; EP2 mod: inactive; MC4R antag cAMP: inactive; MC4R barr ag: inactive; MOR-DOR barr ag: inactive

What do the screens show for `Cc1nc(-c2ccc(Cl)cc2)sc1C1(C)CC(c2ccc(Cl)cc2)=NO1` (stereo not drawn)?
MC4R ag barr: inactive; Exocytosis inh: inactive; PGE2 EP2 inh: inactive; T cell HTS: inactive; MC4R antag cAMP: inactive
